Laboratory results published in ChEMBL document CHEMBL1165943, “Design and synthesis of new anticancer pyrimidines with multiple-kinase inhibitory effect” (Bioorg Med Chem, 2010).

Columns and labels:
Format in all cases: functional
K562 = experiment: Cytotoxicity against human K562 cells assessed as cell growth at 10 uM; settings: Homo sapiens, K562; read-out: Activity
How it was run: (§1)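 Single-dose screen at 10 μM across the 60-cell-line panel. Cells grown in RPMI 1640 with 5% FBS and 2 mM L-glutamine, seeded at 5,000–40,000 cells/well according to doubling time, and treated 24 h later. Exposure lasted 48 h at 37 °C, 5% CO₂. Adherent cells were fixed with cold TCA, suspension cells were fixed settled, and both were stained with SRB and read at 515 nm. Growth % was recorded, with inhibition % = 100 − growth %.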

EKVX = experiment: Cytotoxicity against human EKVX cells assessed as cell growth at 10 uM; settings: Homo sapiens, EKVX; read-out: Activity
How it was run: (§2)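 Single-concentration screen at 10 μM across the 60-cell-line panel (nine tissue types); growth percentage recorded per cell line, with inhibition taken as 100 minus growth percentage.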

HOP-62 = experiment: Cytotoxicity against human HOP62 cells assessed as cell growth at 10 uM; settings: Homo sapiens, HOP-62; read-out: Activity; how it was run: as §2
NCI-H226 = experiment: Cytotoxicity against human NCI-H226 cells assessed as cell growth at 10 uM; settings: Homo sapiens, NCI-H226; read-out: Activity; how it was run: as §1
NCI-H23 = experiment: Cytotoxicity against human NCI-H23 cells assessed as cell growth at 10 uM; settings: Homo sapiens, NCI-H23; read-out: Activity; how it was run: as §1
NCI-H322M = experiment: Cytotoxicity against human NCI-H322M cells assessed as cell growth at 10 uM; settings: Homo sapiens, NCI-H322M; read-out: Activity; how it was run: as §1
NCI-H460 = experiment: Cytotoxicity against human NCI-H460 cells assessed as cell growth at 10 uM; settings: Homo sapiens, NCI-H460; read-out: Activity; how it was run: as §1
COLO 205 = experiment: Cytotoxicity against human COLO205 cells assessed as cell growth at 10 uM; settings: Homo sapiens, COLO 205; read-out: Activity; how it was run: as §2
HCC 2998 = experiment: Cytotoxicity against human HCC2998 cells assessed as cell growth at 10 uM; settings: Homo sapiens, HCC 2998; read-out: Activity; how it was run: as §2
HCT-116 = experiment: Cytotoxicity against human HCT116 cells assessed as cell growth at 10 uM; settings: Homo sapiens, HCT-116; read-out: Activity; how it was run: as §2
HCT-15 = experiment: Cytotoxicity against human HCT15 cells assessed as cell growth at 10 uM; settings: Homo sapiens, HCT-15; read-out: Activity; how it was run: as §2
HT-29 = experiment: Cytotoxicity against human HT-29 cells assessed as cell growth at 10 uM; settings: Homo sapiens, HT-29; read-out: Activity; how it was run: as §2
KM12 = experiment: Cytotoxicity against human KM12 cells assessed as cell growth at 10 uM; settings: Homo sapiens, KM12; read-out: Activity; how it was run: as §1
SW-620 = experiment: Cytotoxicity against human SW620 cells assessed as cell growth at 10 uM; settings: Homo sapiens, SW-620; read-out: Activity; how it was run: as §1
SF-268 = experiment: Cytotoxicity against human SF268 cells assessed as cell growth at 10 uM; settings: Homo sapiens, SF-268; read-out: Activity; how it was run: as §1
Malme-3M = experiment: Cytotoxicity against human MALME-3M cells assessed as cell growth at 10 uM; settings: Homo sapiens, Malme-3M; read-out: Activity; how it was run: as §1
SK-MEL-2 = experiment: Cytotoxicity against human SK-MEL-2 cells assessed as cell growth at 10 uM; settings: Homo sapiens, SK-MEL-2; read-out: Activity; how it was run: as §1
SK-MEL-5 = experiment: Cytotoxicity against human SK-MEL-5 cells assessed as cell growth at 10 uM; settings: Homo sapiens, SK-MEL-5; read-out: Activity; how it was run: as §1
UACC-257 = experiment: Cytotoxicity against human UACC257 cells assessed as cell growth at 10 uM; settings: Homo sapiens, UACC-257; read-out: Activity; how it was run: as §1
UACC-62 = experiment: Cytotoxicity against human UACC62 cells assessed as cell growth at 10 uM; settings: Homo sapiens, UACC-62; read-out: Activity; how it was run: as §1
IGROV-1 = experiment: Cytotoxicity against human IGROV1 cells assessed as cell growth at 10 uM; settings: Homo sapiens, IGROV-1; read-out: Activity; how it was run: as §1
OVCAR-3 = experiment: Cytotoxicity against human OVCAR-3 cells assessed as cell growth at 10 uM; settings: Homo sapiens, OVCAR-3; read-out: Activity; how it was run: as §1
OVCAR-4 = experiment: Cytotoxicity against human OVCAR4 cells assessed as cell growth at 10 uM; settings: Homo sapiens, OVCAR-4; read-out: Activity; how it was run: as §1
OVCAR-5 = experiment: Cytotoxicity against human OVCAR5 cells assessed as cell growth at 10 uM; settings: Homo sapiens, OVCAR-5; read-out: Activity; how it was run: as §1
OVCAR-8 = experiment: Cytotoxicity against human OVCAR8 cells assessed as cell growth at 10 uM; settings: Homo sapiens, OVCAR-8; read-out: Activity; how it was run: as §1
NCI/ADR-RES = experiment: Cytotoxicity against human NCI/ADR-RES cells assessed as cell growth at 10 uM; settings: Homo sapiens, NCI/ADR-RES; read-out: Activity; how it was run: as §1
SK-OV-3 = experiment: Cytotoxicity against human SKOV3 cells assessed as cell growth at 10 uM; settings: Homo sapiens, SK-OV-3; read-out: Activity; how it was run: as §1
786-0 = experiment: Cytotoxicity against human 786-0 cells assessed as cell growth at 10 uM; settings: Homo sapiens, 786-0; read-out: Activity; how it was run: as §2
A498 = experiment: Cytotoxicity against human A498 cells assessed as cell growth at 10 uM; settings: Homo sapiens, A498; read-out: Activity; how it was run: as §2
TK-10 = experiment: Cytotoxicity against human TK10 cells assessed as cell growth at 10 uM; settings: Homo sapiens, TK-10; read-out: Activity; how it was run: as §1
UO-31 = experiment: Cytotoxicity against human UO31 cells assessed as cell growth at 10 uM; settings: Homo sapiens, UO-31; read-out: Activity; how it was run: as §1
PC-3 = experiment: Cytotoxicity against human PC3 cells assessed as cell growth at 10 uM; settings: Homo sapiens, PC-3; read-out: Activity; how it was run: as §1
MCF7 = experiment: Cytotoxicity against human MCF7 cells assessed as cell growth at 10 uM; settings: Homo sapiens, MCF7; read-out: Activity; how it was run: as §1
MDA-MB-231 = experiment: Cytotoxicity against human MDA-MB-231 cells assessed as cell growth at 10 uM; settings: Homo sapiens, MDA-MB-231; read-out: Activity; how it was run: as §1
BT-549 = experiment: Cytotoxicity against human BT549 cells assessed as cell growth at 10 uM; settings: Homo sapiens, BT-549; read-out: Activity; how it was run: as §2
T47D = experiment: Cytotoxicity against human T47D cells assessed as cell growth at 10 uM; settings: Homo sapiens, T47D; read-out: Activity; how it was run: as §1
MDA-MB-468 = experiment: Cytotoxicity against human MDA-MB-468 cells assessed as cell growth at 10 uM; settings: Homo sapiens, MDA-MB-468; read-out: Activity; how it was run: as §1
[1] = Growth inhibition of human NCI60 cells at 10 uM after 48 hrs by sulforhodamine B assay relative to control; settings: Homo sapiens, NCI60, 48 h; read-out: GI
How it was run: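 Single 10 µM dose across the 60-line panel for 48 h, with the same culture, TCA fixation and SRB 515 nm read-out. Inhibition % = 100 − growth %, given as the mean over the 60 cell lines.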

Cc1cc(-c2cccnc2)nc(NC(=O)c2cccc(C(F)(F)F)c2)n1
growth at 10 µM (K562): 89% | growth at 10 µM (EKVX): 101% | growth at 10 µM (HOP-62): 106% | growth at 10 µM (NCI-H226): 97.5% | growth at 10 µM (NCI-H23): 101% | growth at 10 µM (NCI-H322M): 100% | growth at 10 µM (NCI-H460): 103% | growth at 10 µM (COLO 205): 119% | growth at 10 µM (HCC 2998): 99.3% | growth at 10 µM (HCT-116): 105% | growth at 10 µM (HCT-15): 98.3% | growth at 10 µM (HT-29): 98.9% | growth at 10 µM (KM12): 109% | growth at 10 µM (SW-620): 105% | growth at 10 µM (SF-268): 103% | growth at 10 µM (Malme-3M): 105% | growth at 10 µM (SK-MEL-2): 93.5% | growth at 10 µM (SK-MEL-5): 99% | growth at 10 µM (UACC-257): 99.6% | growth at 10 µM (UACC-62): 92.3% | growth at 10 µM (IGROV-1): 103% | growth at 10 µM (OVCAR-3): 116% | growth at 10 µM (OVCAR-4): 103% | growth at 10 µM (OVCAR-5): 95.7% | growth at 10 µM (OVCAR-8): 96.6% | growth at 10 µM (NCI/ADR-RES): 91.2% | growth at 10 µM (SK-OV-3): 101% | growth at 10 µM (786-0): 95.2% | growth at 10 µM (A498): 93.9% | growth at 10 µM (TK-10): 102% | growth at 10 µM (UO-31): 86.7% | growth at 10 µM (PC-3): 99.2% | growth at 10 µM (MCF7): 91.5% | growth at 10 µM (MDA-MB-231): 98.4% | growth at 10 µM (BT-549): 97% | growth at 10 µM (T47D): 95.5% | growth at 10 µM (MDA-MB-468): 96.7% | inhibition of growth at 10 µM [1]: 0.62%

FC(F)(F)c1cc(Nc2nccc(-c3ccc(-c4ccccc4)nc3)n2)cc(C(F)(F)F)c1
growth at 10 µM (K562): 91.5% | growth at 10 µM (EKVX): 101% | growth at 10 µM (HOP-62): 110% | growth at 10 µM (NCI-H226): 115% | growth at 10 µM (NCI-H23): 98.5% | growth at 10 µM (NCI-H322M): 99.7% | growth at 10 µM (NCI-H460): 107% | growth at 10 µM (COLO 205): 95.6% | growth at 10 µM (HCC 2998): 124% | growth at 10 µM (HCT-116): 81.6% | growth at 10 µM (HCT-15): 99.9% | growth at 10 µM (HT-29): 86% | growth at 10 µM (KM12): 105% | growth at 10 µM (SW-620): 110% | growth at 10 µM (SF-268): 105% | growth at 10 µM (Malme-3M): 123% | growth at 10 µM (SK-MEL-2): 91.6% | growth at 10 µM (SK-MEL-5): 102% | growth at 10 µM (UACC-257): 113% | growth at 10 µM (UACC-62): 85.3% | growth at 10 µM (IGROV-1): 77.8% | growth at 10 µM (OVCAR-3): 114% | growth at 10 µM (OVCAR-4): 95% | growth at 10 µM (OVCAR-5): 111% | growth at 10 µM (OVCAR-8): 94.1% | growth at 10 µM (NCI/ADR-RES): 101% | growth at 10 µM (SK-OV-3): 94.6% | growth at 10 µM (786-0): 101% | growth at 10 µM (A498): 110% | growth at 10 µM (TK-10): 99.5% | growth at 10 µM (UO-31): 87.2% | growth at 10 µM (PC-3): 90.3% | growth at 10 µM (MCF7): 83.2% | growth at 10 µM (MDA-MB-231): 87.3% | growth at 10 µM (BT-549): 106% | growth at 10 µM (T47D): 80.1% | growth at 10 µM (MDA-MB-468): 110% | inhibition of growth at 10 µM [1]: 0.49%

Cc1ccc(Nc2nc(C)cc(-c3cccnc3)n2)c(C)c1
growth at 10 µM (K562): 85.8% | growth at 10 µM (EKVX): 96.1% | growth at 10 µM (HOP-62): 111% | growth at 10 µM (NCI-H226): 94.8% | growth at 10 µM (NCI-H23): 90.9% | growth at 10 µM (NCI-H322M): 100% | growth at 10 µM (NCI-H460): 95.7% | growth at 10 µM (COLO 205): 122% | growth at 10 µM (HCC 2998): 101% | growth at 10 µM (HCT-116): 95.2% | growth at 10 µM (HCT-15): 99.7% | growth at 10 µM (HT-29): 96.8% | growth at 10 µM (KM12): 98.7% | growth at 10 µM (SW-620): 97.5% | growth at 10 µM (SF-268): 96.4% | growth at 10 µM (Malme-3M): 107% | growth at 10 µM (SK-MEL-2): 107% | growth at 10 µM (SK-MEL-5): 89.8% | growth at 10 µM (UACC-257): 100% | growth at 10 µM (UACC-62): 82.4% | growth at 10 µM (IGROV-1): 90.4% | growth at 10 µM (OVCAR-3): 105% | growth at 10 µM (OVCAR-4): 102% | growth at 10 µM (OVCAR-5): 106% | growth at 10 µM (OVCAR-8): 94.2% | growth at 10 µM (NCI/ADR-RES): 85% | growth at 10 µM (SK-OV-3): 104% | growth at 10 µM (786-0): 93.2% | growth at 10 µM (A498): 96.1% | growth at 10 µM (TK-10): 118% | growth at 10 µM (UO-31): 86.9% | growth at 10 µM (PC-3): 91.7% | growth at 10 µM (MCF7): 90% | growth at 10 µM (MDA-MB-231): 87.6% | growth at 10 µM (BT-549): 95.9% | growth at 10 µM (T47D): 87.1% | growth at 10 µM (MDA-MB-468): 72.8% | inhibition of growth at 10 µM [1]: 3.91%
